A selection: hits, their analogues and other compounds. The true share with any hit is near 2.6%.
GRK2 aptamer HTS: human GRK2 inhibition via aptamer displacement. bead flow cytometry, FAM-aptamer displacement from GRK2. inhibition of aptamer binding, % at 10 µM. actives 0.59% (n = 330,000). AID 488847;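 active = inhibition of aptamer binding above 40%, roughly 3 SD of noise, on plates passing a quality check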;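 also: median bead fluorescence of bound FAM aptamer so fluorescent compounds give negative values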
Rin1 Abl inh: blocks binding of human Rin1 to Abl; inhibition, % at 7.35 µM; TR-FRET Rin1/Abl binding, biochemical; P00519+Q13671; actives 0.4% (n = 360,000); AID 588664; in the data active = inhibition above about 5%, passing the limit was not always enough
Target sequence (P00519 whole entry, looked up): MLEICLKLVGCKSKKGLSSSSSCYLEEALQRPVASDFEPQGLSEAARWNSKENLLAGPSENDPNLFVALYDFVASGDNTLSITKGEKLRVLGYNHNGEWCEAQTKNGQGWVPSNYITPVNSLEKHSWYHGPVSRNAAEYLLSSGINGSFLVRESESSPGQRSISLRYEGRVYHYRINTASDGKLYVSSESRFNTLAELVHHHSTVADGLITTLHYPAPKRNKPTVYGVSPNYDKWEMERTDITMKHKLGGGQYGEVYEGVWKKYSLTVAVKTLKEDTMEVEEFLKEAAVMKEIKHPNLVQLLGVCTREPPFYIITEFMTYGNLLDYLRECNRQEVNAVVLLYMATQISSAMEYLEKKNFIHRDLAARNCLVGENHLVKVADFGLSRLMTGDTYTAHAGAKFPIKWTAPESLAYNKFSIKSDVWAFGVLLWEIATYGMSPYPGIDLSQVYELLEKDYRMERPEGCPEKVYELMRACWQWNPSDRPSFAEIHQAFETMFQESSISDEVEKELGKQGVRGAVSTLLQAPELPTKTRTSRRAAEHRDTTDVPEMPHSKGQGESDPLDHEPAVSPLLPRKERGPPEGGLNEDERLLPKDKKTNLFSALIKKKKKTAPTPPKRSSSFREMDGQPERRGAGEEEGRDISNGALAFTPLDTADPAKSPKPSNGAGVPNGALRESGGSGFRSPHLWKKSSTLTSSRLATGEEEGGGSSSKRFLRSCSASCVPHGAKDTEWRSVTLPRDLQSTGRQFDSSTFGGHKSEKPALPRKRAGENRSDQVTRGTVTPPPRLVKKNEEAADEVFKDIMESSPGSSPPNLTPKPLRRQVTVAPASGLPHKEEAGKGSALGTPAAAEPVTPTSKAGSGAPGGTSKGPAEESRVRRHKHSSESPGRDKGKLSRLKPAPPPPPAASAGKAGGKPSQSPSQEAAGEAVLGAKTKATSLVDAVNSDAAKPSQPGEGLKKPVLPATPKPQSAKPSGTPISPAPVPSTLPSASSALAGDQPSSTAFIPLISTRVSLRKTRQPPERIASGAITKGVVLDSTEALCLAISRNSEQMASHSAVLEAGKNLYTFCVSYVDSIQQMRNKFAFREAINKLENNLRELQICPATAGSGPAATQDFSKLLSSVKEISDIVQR
Target sequence (Q13671 whole entry, looked up): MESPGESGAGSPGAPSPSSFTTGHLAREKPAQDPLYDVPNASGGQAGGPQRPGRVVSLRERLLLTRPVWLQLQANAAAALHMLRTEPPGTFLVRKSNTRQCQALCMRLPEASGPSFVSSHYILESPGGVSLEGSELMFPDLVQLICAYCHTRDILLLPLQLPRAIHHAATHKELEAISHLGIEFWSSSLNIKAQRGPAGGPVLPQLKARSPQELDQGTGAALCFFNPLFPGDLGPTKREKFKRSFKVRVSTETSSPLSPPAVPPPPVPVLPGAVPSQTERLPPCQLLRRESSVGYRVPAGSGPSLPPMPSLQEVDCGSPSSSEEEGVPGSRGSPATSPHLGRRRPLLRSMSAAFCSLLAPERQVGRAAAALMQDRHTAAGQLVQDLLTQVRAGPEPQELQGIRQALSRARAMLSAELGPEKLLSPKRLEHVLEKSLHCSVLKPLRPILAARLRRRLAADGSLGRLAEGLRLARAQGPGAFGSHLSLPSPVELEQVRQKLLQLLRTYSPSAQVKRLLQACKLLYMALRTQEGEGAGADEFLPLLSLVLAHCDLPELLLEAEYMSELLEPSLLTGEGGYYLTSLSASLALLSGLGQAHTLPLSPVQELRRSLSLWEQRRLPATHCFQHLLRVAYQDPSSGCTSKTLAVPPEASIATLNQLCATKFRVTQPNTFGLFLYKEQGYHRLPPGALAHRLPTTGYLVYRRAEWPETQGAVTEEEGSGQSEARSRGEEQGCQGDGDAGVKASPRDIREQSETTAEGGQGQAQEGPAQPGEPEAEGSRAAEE
Myeloid diff MLP: promotes myeloid progenitor differentiation. ER-HoxA9 myeloid progenitors, lysozyme-GFP differentiation, flow cytometry. calls only at 10 µM. actives 1% (n = 360,000);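 active = normalized GFP-positive differentiation at or above the plate's own cutoff, the solvent-only control mean plus 3 SD; inconclusive = no clear call, values can overlap the other calls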;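 also: cells exposed to compound for four days before flow analysis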
SKN-1 inh: blocks SKN-1 activity in C. elegans | C. elegans VP596 Pgst-4::GFP/RFP ratio, acrylamide-induced, 24 h | inhibition, % at 21.8 µM | actives 0.49% (n = 360,000);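 active = interference check ratio from 0.5 to 1.5 plus GFP to RFP signal ratio inhibition reaching or exceeding a fixed threshold, cut at about 30% in these data, passing the limit was not always enough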
T cell modulator: T cell immune modulators affecting CD8 T cell-vesicle binding; 2C CD8+ T cell-vesicle binding, flow cytometry; hits give low values; response (vesicle binding), % at 7 µM; actives 0.068% (n = 330,000);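 active = response, share of CD8 T cells binding vesicles, and their 90th percentile fluorescence all below set limits, cut at about 80% in these data, passing the limit was not always enough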;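 also: values below 100% mean blocked vesicle binding to the CD8+ T cells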
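Material: 2C TCR transgenic mouse naive CD8+ T cells, MACS-purified. Also added: QL9-charged Drosophila Ld/ICAM-1/B7-1 vesicles. Timing: binding 1.5 h at 37 °C. Measured by: high-throughput flow cytometry with anti-B7-1 and anti-CD8 staining. Read-out: percent CD8+ FL2 mean versus row control. Controls: Unloaded micro-vesicles (low), QL9 vesicles with 0.7% DMSO (high).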
Rce1 inh: inhibitors of yeast Ras-converting enzyme; Q03530; calls only; AID 2563; yeast membranes, quenched prenylated peptide cleavage fluorescence; actives 0.27% (n = 290,000);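 active = fall in fluorescence gain of 50% or more versus controls, with final raw signal at or below 3038400; inconclusive = same 50% fall but final raw signal above 3038400; inactive = fall in fluorescence gain under 50%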;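 also: plate controls were neutral control wells for no effect and wells lacking membranes for full effect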
* = called active by the depositor; i = inactive; ? = inconclusive; / = no result given; + = active, no number.

SMILES	GRK2 aptamer HTS	Rin1 Abl inh	Myeloid diff MLP	SKN-1 inh	T cell modulator	Rce1 inh
CCC1=[N+](C)c2cccc3cccc(c23)N1C	2	-4	+	-2	147	i
Cc1ccc(NC(=O)CSc2nnc(-c3ccco3)n2N)cc1F	0	-1	+	0	320	i
COc1ccc(OC)c(NC(=O)c2nnn(CCc3ccccc3)c2N)c1	3	1	i	8	115	i
COCCN1C(=O)c2ccccc2C1c1nc2ccccc2[nH]1 (centres undefined)	/	3	i	-3	/	/
CCCOc1ccccc1/C=N/NC(=O)C1CC1	0	-1	i	20	769	i
CC(=O)c1ccc(OCCCC(=O)Nc2cccc(S(=O)(=O)N3CCCCCC3)c2)cc1	0	3	i	-8	418	/
CCN=c1scc(-c2ccc(F)cc2)n1/N=C/c1ccccn1	2	-3	i	45*	495	i
COc1ccc(NC(=O)COc2ccc(S(=O)(=O)N3CCOCC3)cc2C)cc1OC	0	0	i	12	330	i
N#CC1=C(N)OC2=C(C(=O)CCC2)[C@]12C(=O)N(CC(N)=O)c1ccccc12	0	-1	i	9	132	i
O=S(=O)(O)c1cc2oc(-c3ccccc3)nc2c2ccccc12	0	0	i	14	744	+
COC(=O)c1ccc(-c2ccc(Cl)cc2)nc1C	0	-3	i	51*	211	i
COc1cc(/C=C/C(=O)O)cc(S(=O)(=O)N(C)CCO)c1OC	5	2	i	-12	0.0*	i
COc1ccc(SCC(O)Cn2c3ccccc3c3ccccc32)c(OC)c1 (centres undefined)	/	/	+	4	/	/
CC1CCN(c2oc(-c3ccc(F)cc3)nc2C#N)CC1	1	-2	i	17	986	+
CCCCCSc1nc2c(c(=O)[nH]c(=O)n2C)n1C	0	-1	+	-1	320	i
N/C(=N\OC(=O)c1ccco1)c1ccccc1	0	5	i	12	270	i
CCCOc1ccc(-c2c(C(=O)N/N=C/c3cccs3)nnn2-c2nonc2N)cc1	1	-3	i	-7	451	+
CCN=c1scc(-c2ccccc2)n1/N=C/c1ccccn1	1	-1	+	44*	313	i
c1cnn(Cc2cnc(N3CCOCC3)s2)c1	0	3	i	-5	262	+
CCOc1ccc(-c2c(C(=O)N/N=C/c3ccc(OC)cc3)nnn2-c2nonc2N)cc1	0	7	i	-4	7.5*	i
CCn1c2ccccc2c2cc(/C=N/NC(=O)c3ccncc3)ccc21	4	-3	i	1	197	i
COc1ccc(OC)c(C(C)NC(C)=O)c1 (centres undefined)	0	-6	+	-2	275	i
CCOC(=O)Nc1ccc(S(=O)(=O)NC2CCCCC2)cc1	1	-1	i	-3	426	i
CN(C)C(CNC(=O)c1ccc(C(=O)c2ccccc2)cc1)c1ccccc1 (centres undefined)	0	2	i	-2	239	i
CN(CCc1ccccn1)C(=O)CCC1CCCN(C(=O)c2ccc3c(c2)OCCO3)C1 (centres undefined)	14	-2	i	-16	365	i
SMILES	GRK2 aptamer HTS	Rin1 Abl inh	Myeloid diff MLP	SKN-1 inh	T cell modulator	Rce1 inh
N=c1c(C(=O)NC2CCCCC2)cc2c(=O)n3ccccc3nc2n1Cc1cccnc1	0	-5	+	-6	252	/
COC(=O)c1cc2c(=O)c3ccccc3oc2nc1C	1	2	i	13	251	i
Brc1ccc(CSc2nnc(-c3ccco3)o2)cc1	0	1	i	94*	356	i
CCCCCCc1cc2cc(-c3nnc(-c4ccccc4OC)o3)c(=O)oc2cc1O	3	-2	+	33	412	i
CC(C)(C)C(=O)N1CCN(c2nc3ccc(Br)cc3s2)CC1	0	7	+	8	757	i
CCN(CC)S(=O)(=O)c1ccc(N2CCCCC2)c(NC(=O)/C(C#N)=C/c2ccc(OC)cc2)c1	0	-3	+	6	231	i
c1ccc(CSc2nnc(-c3ccco3)o2)cc1	0	0	i	10	442	i
CCCCNc1ccc2c3c(cccc13)C(=O)N(CCCC)C2=O	/	-12	+	-28	/	i
CCOC(=O)[C@]12CCCC=C1N(Cc1ccco1)C(=O)[C@H](CC(=O)N1CCC(c3ccccc3)CC1)C2	/	/	i	2	/	/
O=C(/C=C/c1cccc(Cl)c1)OCc1cn2cc(Cl)ccc2n1	3	-1	i	4	218	i
C[C@H]1CN([C@@H](C)CO)C(=O)c2cc(NS(=O)(=O)c3ccc(Cl)cc3)ccc2O[C@@H]1CN(C)CC1CCCCC1	0	7	i	5	100	/
Cc1ccc(S(=O)(=O)Nc2ccc3c(c2)c2c(n3S(=O)(=O)c3ccc(C)cc3)CCCC2=O)cc1	2	0	i	7	124	i
Cc1c(NC(=O)c2cccc(S(=O)(=O)N3CCOCC3)c2)c(=O)n(-c2ccccc2)n1C	1	-2	i	15	414	i
O=S(=O)(Nc1nc2ccccc2nc1NCC1CCCO1)c1cc(Cl)ccc1Cl (centres undefined)	1	-1	i	11	162	i
O=C(c1ccccc1O)N1N=C(c2ccccc2)CC1(O)C(F)(F)F (centres undefined)	0	4	i	0	278	i
Cc1noc(/C=C/c2ccco2)c1S(=O)(=O)N1CCC(C(=O)NC(C)c2ccccc2)CC1 (centres undefined)	1	-16	+	-8	410	i
O=C1C=C(NCCc2ccccc2)C2(CCCCC2)O1	0	3	i	6	482	i
Cc1ccc(C)c(S(=O)(=O)N2CCN(C(=O)C3CCN(c4ncnc5sc(C)c(C)c45)CC3)CC2)c1	1	2	+	11	218	i
CCOC(=O)C1CCCN(C(=O)CCn2nnnc2CN2CCOCC2)C1 (centres undefined)	7	3	i	17	308	+
CC(C)(C)n1nnnc1CN(Cc1cccnc1)Cc1ccccc1Cl	0	-6	+	13	285	i
COCCNc1ncnc2c1ncn2[C@H]1CN(Cc2ccc(F)cc2)C[C@@H](CO)O1	/	1	i	2	/	/
COC(=O)C1C2CC3c4[nH]c5cc(OC)ccc5c4CCN3CC2CC(O)C1OC (centres undefined)	/	-1	i	7	/	/
Cc1ccc(OCC(=O)Nc2ccc(S(=O)(=O)N3CCOCC3)cc2)c(Br)c1	1	2	?	-11	343	+
O=C(NC1CCCC1)C1CC(c2ccc(F)cc2)=NO1 (centres undefined)	2	-5	i	9	0.0*	i

High-throughput results from PubChem.
